Measurements of several laboratories.
Compare with care: the assays were run in different laboratories.
Target: Serine/threonine-protein kinase VRK1 (VRK1, Homo sapiens, UniProt Q99986)
One construct used (Q99986 1-396): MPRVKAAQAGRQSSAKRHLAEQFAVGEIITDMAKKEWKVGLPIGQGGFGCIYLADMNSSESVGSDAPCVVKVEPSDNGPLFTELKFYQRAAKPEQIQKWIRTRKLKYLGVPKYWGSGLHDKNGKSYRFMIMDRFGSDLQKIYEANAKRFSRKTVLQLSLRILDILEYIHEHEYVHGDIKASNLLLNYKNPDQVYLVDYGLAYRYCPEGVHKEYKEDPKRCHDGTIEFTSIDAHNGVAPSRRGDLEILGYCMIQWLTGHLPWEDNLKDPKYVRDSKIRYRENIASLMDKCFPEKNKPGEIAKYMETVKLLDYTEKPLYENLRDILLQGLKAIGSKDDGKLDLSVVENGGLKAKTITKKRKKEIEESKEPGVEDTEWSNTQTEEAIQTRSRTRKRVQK

SMILES	assay	setting	endpoint	result
O=C(Nc1cnn(-c2csc(C(=O)NC3COC3)c2)c1)Nc1ccccc1Cl	enzyme activity, inhibitor	5 µM	remaining activity	109%
CN1CC(Oc2cnc(C#N)cc2-c2ccn3nc(NC(=O)C4CC4)cc3c2)C1	enzyme activity, inhibitor	1 µM	inhibition	-1%
CC(C)(C)c1nc2c(s1)c1nc(N)ncc1c1ccc(NS(=O)(=O)c3c(F)cccc3F)c(F)c12	enzyme activity, inhibitor, radiometric	1 µM	remaining activity	82%
O=C(Nc1cnn(-c2csc(C(=O)NC3COC3)c2)c1)Nc1c(F)cccc1Cl	enzyme activity, inhibitor	5 µM	remaining activity	91.9%
COc1cc(Cl)c(C(=O)N[C@@H](CN[C@H]2CC[C@@H](N)CC2)Cc2ccc(C#N)cc2)cc1-c1ccc(CN[C@H](C)c2ccc(C)cc2)o1	enzyme activity, inhibitor	1 µM	remaining activity	93%
CN1CCC2(CC1)NC(=O)c1c(c3ccc(Cl)c(Cl)c3n1C)C2C#N (racemic)	thermal stability, DSF	10 µM	ΔTm	0 °C
CC(C)(O)[C@H]1CC[C@H](Nc2ccc3ncc(-c4cccc(C(F)(F)F)c4)n3n2)CC1	enzyme activity, inhibitor	1 µM	remaining activity	74.9%
N#CC1c2c([nH]c3c(Cl)c(Cl)ccc23)C(=O)NC12CCCCC2 (racemic)	thermal stability, DSF	10 µM	ΔTm	0.1 °C
O=C1Nc2ccc(Cl)cc2C1=Cc1cc(Cl)c(O)c(Cl)c1	cell-free assay	0.5 µM	remaining signal	80.6%
Cn1c2c(Cl)c(Cl)ccc2c2cn[nH]c(=O)c21	thermal stability, DSF	10 µM	ΔTm	0 °C
CC(C)(C)c1nc(-c2cccc(NS(=O)(=O)c3c(F)cccc3F)c2F)c(-c2ccnc(N)n2)s1	enzyme activity, inhibitor, radiometric	1 µM	remaining activity	77%
